HIF activator = HIF pathway transcriptional activation | U2OS HRE-luciferase reporter, luminescence; normalized: DMSO 0%, desferrioxamine 100% | activation, % at 7.5 µM (by protocol) | actives 0.32% (n = 300,000) | AID 1910;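 active means mean activation of at least 10% of the iron chelator positive control signal, with at least half of replicates also reaching 10%; inconclusive means mean and replicate majority disagree about reaching 10%; inactive means mean and most replicates under 10%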
Calb FLC = affects C. albicans growth with fluconazole; actives 0.57% (n = 300,000); growth inhibition, % (no concentration beside the values); AID 1979; C. albicans CaCi-2 (fluconazole-resistant clinical isolate) + fluconazole, Alamar Blue growth, 48 h;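 active means growth inhibition above about 58% in most replicates, limit read from the data, passing the limit was not always enough; inconclusive means exactly half the replicates above a set limit; inactive means most replicates below a set limit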;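 further: all wells also contain fluconazole at 8 µg/ml as a sub-toxic cotreatment; 0% = median of DMSO wells and 100% = median of geldanamycin control wells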
procasp3 activ = activates human procaspase-3; activation, % at 8.5 µM; P42574; recombinant procaspase-3 D3A, Ac-DEVD-pNA absorbance 405 nm; actives 0.11% (n = 330,000);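 active means activation above the mean of all tested compounds plus 3 SD, cut at about 21% in these data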;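 further: 0% = DMSO alone and 100% = DMSO wells spiked with extra 5 µM PC-3 D3A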
Target sequence (P42574 whole entry D9A/D28A/D175A): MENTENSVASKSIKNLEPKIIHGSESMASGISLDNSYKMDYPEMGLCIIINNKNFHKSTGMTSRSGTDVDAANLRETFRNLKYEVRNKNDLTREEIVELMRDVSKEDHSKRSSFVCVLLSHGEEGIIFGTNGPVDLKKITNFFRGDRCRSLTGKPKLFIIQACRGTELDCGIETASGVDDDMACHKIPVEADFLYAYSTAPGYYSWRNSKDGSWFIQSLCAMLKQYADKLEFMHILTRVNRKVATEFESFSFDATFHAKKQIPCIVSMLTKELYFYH
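material = Procaspase-3 D3A mutant | probe or stimulus = Ac-DEVD-pNA | compound = single dose, 8.5 µM nominal compound, 0.8% DMSO | timing = 1 h preincubation, 2 h reaction | measured by = 405 nm absorbance of p-nitroaniline, reads at 0 and 120 min | benchmarks = DMSO-only low control, 5 µM PC-3 D3A high control | repeats = singlicate, each compound tested once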
GAA850 FXN act = frataxin GAA850 promoter activation; HEK293 lucGAA850 FXN promoter luciferase reporter, 24 h; percent of 10 µM SAHA response; activation, % at 6 µM; actives 0.56% (n = 360,000);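 active means activation above the average of all compounds screened plus 3 SD, cutoff fixed separately per campaign, cut at about 7.5% in these data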;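 further: 0% = DMSO wells and 100% = 10 µM SAHA wells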
Neddylation inh = inhibitors of human cullin neddylation. TR-FRET cullin neddylation, biochemical. inhibition, % at 25 µM. actives 0.58% (n = 360,000). AID 651699; in the data active means inhibition above about 36%
procasp7 counter = counter-screen for procaspase-3 activators: activators of human procaspase-7 | P55210 | recombinant procaspase-7, Ac-DEVD-pNA absorbance 405 nm; D23A/D198A/D206A triple mutant, cannot self-cleave; scale: DMSO 0, 5 µM enzyme 100 | activation, % at 8.5 µM | actives 0.093% (n = 330,000);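 active means percent activation above the screen-wide mean plus 3 SD, cut at about 25% in these data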
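Material: Procaspase-7 triple mutant (PC-7 D3A) | Quantity: 2 µM procaspase-7 mutant as dispensed | Reagent: DEVD-pNA substrate | Times: 1 h preincubation, 2 h reaction | Technique: 405 nm absorbance of p-nitroaniline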
Active calls of the source: *; u = inconclusive; x = no result shown. In the library only some 1.9% were active in any assay of this set; here they are far more common.

SMILES | HIF activator | Calb FLC | procasp3 activ | GAA850 FXN act | Neddylation inh | procasp7 counter
O=C(O)c1ccc2c(=O)n3c(nc2c1)/C(=C/c1ccc(Cl)c(Cl)c1)CC3 | -1 | -1 | 7 | 3 | x | -2
O=C(/C=C(\O)c1ccccc1)C(=O)NNC(=O)c1ccccc1[N+](=O)[O-] | 2 | -6 | -2 | 1 | -14 | 11
NS(=O)(=O)c1ccc2c(c1)C(=NO)c1cc(S(N)(=O)=O)ccc1-2 | 0 | -4 | -1 | -1 | 19 | 10
O=C(c1cccc(C(F)(F)F)c1)C1CCCN(C(=O)Cn2cncn2)C1 (stereo not drawn) | 11* | 21 | 6 | 0 | -22 | 9
CCCCC[n+]1ccn(-c2nc3ccccc3nc2[N-]S(=O)(=O)c2ccccc2)c1 | 0 | -3 | -1 | -1 | 32 | 4
Cc1cc(C)n(-c2nc(NC(C)C)nc(NC(C)C)n2)n1 | 0 | -21 | -4 | 9.6* | 3 | 10
CC(C)(C)c1ccc(OCc2ccc(C(=O)Nc3cccnc3)o2)cc1 | 7 | 7 | 5 | 1 | 0 | 7
O=C1c2ccccc2[C@@H]2C[C@@H](O)[C@H](Nc3cccc(C(F)(F)F)c3)CCN12 | x | x | 1 | -2 | 7 | -1
CCOC(=O)c1c(C)nc2cc(C)ccn12 | 14* | -4 | -1 | 3 | 2 | 0
CCNC(=S)N/N=C/c1cn(Cc2ccc(F)cc2)c2ccccc12 | 0 | -5 | 4 | 1 | 1 | -3
CCCNC(=O)c1ccc2c(=O)c(O)c(-c3ccc(F)cc3)[nH]c2c1 | 1 | 89* | 7 | -3 | x | -4
O=C(/C=C/c1cn(-c2ccccc2)nc1-c1ccccc1)Nc1ccc(C(=O)O)cc1 | 16* | -1 | -5 | 1 | 4 | -4
N#C/C(=C\c1ccc(/C=C(/C#N)c2nn(CCO)c(N)c2C#N)cc1)c1nn(CCO)c(N)c1C#N | 155* | -5 | 6 | 1 | 4 | 0
C/C(=N\NC(=O)c1c[nH]c2ccccc12)c1ccccn1 | 5 | -30 | -1 | 2 | 4 | -9
O=C(NCc1ccco1)c1sc(=S)n2c1[nH]c(=O)c1ccccc12 | 0 | 93* | -2 | -1 | -18 | -3
COc1ccc(NC2=Nc3ccccc3N3C2=Nc2c(c(C)nn2-c2ccc(C)cc2)C3c2cccnc2)cc1 (stereo not drawn) | 0 | 119* | 0 | 1 | x | -13
COc1ccccc1-c1cc(-c2ccc(C)cc2)nc(SCc2nnc(-c3ccccc3)o2)c1C#N | -1 | 2 | -2 | 0 | -203 | -8
CN1CCN(S(=O)(=O)c2ccc(Cl)cc2)CC1 | -30 | -1 | 3 | 1 | 0 | -5
CCCCOC(=O)n1c(=O)oc2cc(S(=O)(=O)N3CCCCC3)ccc21 | 55* | 0 | 7 | 0 | 16 | 8
Cc1cccc(-n2ncc3c(NCCCn4ccnc4)ncnc32)c1 | 2 | 13 | 3 | 3 | 38 | -2
Cc1ccccc1-n1c(=O)c(C#N)cc2c(=O)n3ccccc3nc21 | -1 | 54* | -16 | 0 | x | -13
O=C(NCc1ccco1)c1cccn2c(=O)c3sccc3nc12 | 1 | 11 | 8 | 2 | 55* | -7
O=C(Cn1ncc2c3ccccc3n(Cc3ccccc3)c2c1=O)N1CCN(c2ccccn2)CC1 | 0 | -2 | -1 | 19* | -21 | -1
O=C(c1cc(-c2ccco2)nc2ccccc12)N1CCCC(C(F)(F)F)C1 (stereo not drawn) | x | x | -7 | 1 | 60* | -19
CCCCN(Cc1ccco1)S(=O)(=O)c1csc(C(N)=O)c1 | 1 | -5 | -7 | 1 | -6 | -10
c1ccc(-c2c[n+]3c(n2-c2ccccc2)CCC3)cc1 | 0 | 1 | -2 | 0 | 3 | 4
COC(=O)c1sc(Nc2ccccc2)nc1C | 2 | 10 | 9 | 9.9* | -26 | 6

Screening results (PubChem)
